The list is not random: actives were taken first. Their share in the collection is about 3.4%.
MDM2 E3 inh – MDM2-luciferase reporter signal enhancers, primary screen, MDM2 E3 ligase inhibitor project, cell-based, luminescence, 1536-well | AID 1230, 2008 | hit rate 0.11% among 210,000 | cell-based MDM2 ubiquitination luciferase reporter, 2 h; 0 = plate control, 100 = twice control, blank-subtracted | E3 ubiquitin-protein ligase Mdm2 (Homo sapiens), Q00987 | signal enhancement, % at 5 µM;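 active means signal enhancement of 30% or more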;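 further: luminescence tracks abundance of the self-degrading MDM2-luciferase fusion protein; higher signal means inhibition of MDM2 E3 ligase activity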
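Material: Stable MDM2–luciferase fusion reporter cells | Amount: 2000 cells seeded into each well | Dosing: One concentration, 5 µM, with 0.2% DMSO | Incubation: 4 h cell settling then 2 h compound exposure, 37 °C | Measured by: Luciferase luminescence | Read-out basis: % enhancement relative to plate controls after blank subtraction | Benchmarks: Control and blank well means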
Redox H2O2 prof – compounds producing H2O2 with reducing agent – biochemical, NIH compound library profiling, artefact control for MLSCN library redox annotation, primary screen; activation, % at 10 µM; AID 878, 2007; DTT-dependent redox cycling H2O2, phenol red/HRP absorbance; 100% = 100 µM peroxide control, 0% = buffer; hit rate 0.03% among 200,000;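 active means activation of at least 50% relative to the plate's high and low controls in the primary single-dose screen; inactive means activation below 50%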;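 further: compound incubated with DTT at 0.8 mM final as the reducing agent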
p97 inhibitor – inhibitors of human p97 ATPase, primary screen, biochemical; Transitional endoplasmic reticulum ATPase (Homo sapiens), P55072; recombinant p97 ATPase, Kinase-Glo ATP luminescence, 3 h; hit rate 0.42% among 220,000; inhibition, % at 8 µM; in the data active means inhibition above about 15%;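 further: 0% = DMSO vehicle and 100% = wells lacking enzyme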
Target sequence (P55072 whole entry, looked up): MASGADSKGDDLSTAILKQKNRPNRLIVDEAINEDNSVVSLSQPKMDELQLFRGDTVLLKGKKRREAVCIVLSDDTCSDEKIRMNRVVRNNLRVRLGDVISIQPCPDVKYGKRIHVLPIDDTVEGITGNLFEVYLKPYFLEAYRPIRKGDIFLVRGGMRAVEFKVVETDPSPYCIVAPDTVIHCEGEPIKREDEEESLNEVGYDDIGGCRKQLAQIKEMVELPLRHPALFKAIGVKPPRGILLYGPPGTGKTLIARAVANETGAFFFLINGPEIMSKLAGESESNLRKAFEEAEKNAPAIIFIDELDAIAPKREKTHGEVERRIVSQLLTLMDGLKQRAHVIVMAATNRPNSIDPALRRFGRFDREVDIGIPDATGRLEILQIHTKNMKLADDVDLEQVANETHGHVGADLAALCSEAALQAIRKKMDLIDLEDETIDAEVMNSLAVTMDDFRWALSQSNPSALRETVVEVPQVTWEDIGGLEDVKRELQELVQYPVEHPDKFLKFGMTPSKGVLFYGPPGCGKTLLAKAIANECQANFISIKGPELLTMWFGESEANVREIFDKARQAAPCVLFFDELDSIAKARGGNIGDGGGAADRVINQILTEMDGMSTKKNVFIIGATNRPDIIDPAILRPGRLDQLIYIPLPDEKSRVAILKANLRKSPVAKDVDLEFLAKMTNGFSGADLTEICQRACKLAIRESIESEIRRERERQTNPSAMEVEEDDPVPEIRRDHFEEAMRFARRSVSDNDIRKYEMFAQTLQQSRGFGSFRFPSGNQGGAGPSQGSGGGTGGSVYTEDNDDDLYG
PKD1 kinase inh – inhibitors of human PKD1 kinase, biochemical, fluorescence polarization. AID 797, 2007. hit rate 0.056% among 200,000. PKD1 kinase fluorescence polarization assay. Serine/threonine-protein kinase D1 (Homo sapiens), Q15139. inhibition, % (no concentration beside the values); in the data active means inhibition above about 50%
KCC2 mod – KCC2 cotransporter modulators, thallium flux, primary screen, cell-based, HEK293 KCC2, FluoZin-2 fluorescence, MLSMR; B-score of Tl+ flux slope (higher = more flux/activation; lower = inhibition) at 10 µM; hit rate 2.2% among 190,000; AID 1456, 2008; KCC2 cells, thallium flux FluoZin-2 fluorescence;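 active means thallium flux slope and its plate-corrected score both differing from the plate sample mean at a set confidence after two filtering rounds, in either direction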;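 further: slope of fluorescence scaled to starting intensity during 10 to 20 s after thallium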
ROMK primary – ROMK potassium channel modulators, primary screen, cell-based, thallium flux, MLSMR library. ATP-sensitive inward rectifier potassium channel 1 (Homo sapiens), P48048. Tet-inducible ROMK, thallium flux fluorescence; actives lie on both sides. B-score at 10 µM. hit rate 2% among 130,000. AID 1918, 2009;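 active means signal ratio slope over the read window, or its plate-corrected B-score, at least 3 SD from the plate mean, either direction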;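 further: B-score of the F/F0 ratio slope over 7 to 12 s after thallium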
ROMK hit retest – ROMK channel modulator hit retest, confirmation, cell-based, thallium flux, duplicate, resupplied hits. shares compounds with ROMK primary. normalized thallium flux (F/F0 slope) at 10 µM. fluorescence ratio; stronger effect = lower value. hit rate 54% among 3,000;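 active means Flux at 10 µM at least 3 SD below or above vehicle control mean in one or both replicates; inconclusive means no clear call, values can overlap the other calls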
The depositor's hits bear a star; i = inactive; ? = inconclusive; nt = no result given.

SMILES | MDM2 E3 inh | Redox H2O2 prof | p97 inhibitor | PKD1 kinase inh | KCC2 mod | ROMK primary | ROMK hit retest
O=C1N/C(=C/c2ccc(N3CCOCC3)o2)C(=O)N1c1ccccc1 | 47* | 0 | 6 | -2 | -1.7 | -3.4* | 0.049*
COc1ccc2c(c1)nc(N)n2Cc1ccccc1 | -6 | 1 | 5 | -11 | 0.42 | -3* | 0.053*
COC(=O)C1=C(C)NC(=O)/C1=C\c1cc(C)n(-c2ccc(F)cc2)c1C | -10 | 1 | 8 | 0 | -0.59 | -0.48 | nt
Cc1cc2c(cc1C)N(C(=O)CSc1nncn1C)C(C)(C)c1ssc(=S)c1-2 | 1 | -1 | -11 | 0 | 0.78 | -3.5* | 0.064*
CCN(CC)C(=O)CCSc1nnc(-c2ccco2)o1 | -5 | 0 | 5 | 0 | -0.055 | 1.3 | 0.073
CN(C1CCS(=O)(=O)C1)S(=O)(=O)c1ccccc1[N+](=O)[O-] (stereo not given) | -6 | 0 | 3 | -3 | 0.073 | -0.41 | nt
O=S(=O)(NCCn1cccc1)c1ccc2ccccc2c1 | -6 | 0 | 6 | 1 | -0.037 | -0.68 | nt
Cc1ccccc1OC1=NS(=O)(=O)c2ccccc21 | -3 | 0 | 1 | 0 | -1.1 | -2.6* | 0.064*
Cc1ccc(NC(=O)CCl)cc1S(=O)(=O)N1CCCCCC1 | -4 | -1 | 5 | 3 | -0.91 | -0.7 | nt
O=c1[nH]c2ccc(S(=O)(=O)NCCO)cc2[nH]1 | 3 | -1 | 6 | -4 | -1.6 | 1.5* | 0.075
CC1=NN(c2ccccc2)C(=O)/C1=C/C=C/C=C/N(C)C | -7 | -2 | -3 | -6 | -1.6 | -2.4* | 0.065*
Cc1ccc(N=Nc2c(O)n(CN3CCOCC3)c3ccccc23)cc1 | -4 | -2 | -3 | 9 | nt | nt | nt
CCN(CC)C(=O)Cn1c(=O)c2ccccc2n2c(=S)sc(-c3cccc(C)c3)c12 | -10 | 1 | 4 | -1 | i | nt | 0.049*
CC1(C)Cc2c(C#N)c(N3CCN(C(=O)c4ccccc4Cl)CC3)nc(-c3ccco3)c2CS1 | -4 | -9 | -4 | -4 | 0.99 | -1.8* | 0.089
CCOc1ccc2nc(NC(=O)CSc3nc4c(c(=O)n(C)c(=O)n4C)n3C(C)C)sc2c1 | -5 | -1 | 3 | 10 | -0.036 | nt | nt
C=CCOc1ccc(Br)cc1CNC(C)(C)C | -11 | 0 | 6 | -3 | -0.016 | 0.5 | 0.072
CCOC(=O)C(=Cc1ccc(-n2cncn2)cc1)C(=O)OCC | 1 | -2 | 2 | 9 | 0.61 | -5.1* | 0.063*
COc1ccc(CCNC(=O)CS(=O)Cc2nc(-c3cccs3)oc2C)cc1OC (stereo not given) | -9 | -1 | 1 | -10 | 0.57 | nt | nt
CCOc1ccc(C2CC(c3c(O)c4ccccc4oc3=O)=NN2c2ccccc2)cc1OC (stereo not given) | -8 | 0 | -2 | 27 | i | -6.6* | 0.028*
CC1(CC(=O)N/N=C/c2cc([N+](=O)[O-])c(O)cc2O)OCCO1 | -15 | 0 | 6 | 1 | -0.81 | 0.7 | 0.081
CC(=O)NC(C)C(=O)OCC(=O)c1ccc(Cl)s1 (stereo not given) | -12 | 15 | -2 | 0 | 0.025 | nt | nt
CCOC(=O)C(=CNc1ccccc1N1CCOCC1)C(=O)OCC | -3 | nt | -2 | nt | nt | nt | 0.064*
COc1cccc(/C=c2\sc3nc(-c4cccs4)nn3c2=O)c1OC | -8 | -1 | 6 | 1 | 1.8 | nt | 0.082
CCCc1n[nH]c2c1/C(=N/O)CC(c1ccccc1)C2 (stereo not given) | 0 | 0 | 1 | -2 | nt | 0.064 | nt
